Hits are enriched below; roughly 3.5% of the tested compounds scored in any of these assays.
MrgX1 ag: agonists of human MrgX1 receptor | Q96LB2 | MrgX1-HEK293 cells, Fluo-4 calcium fluorescence, agonist mode; stronger effect = higher value | B-score at 10 µM | actives 0.44% (n = 310,000);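 active = calcium response B-score plate-corrected fluorescence ratio at least 3 library SD, with starting fluorescence B-score inside 5 SD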
Target sequence (Q96LB2 whole entry, looked up): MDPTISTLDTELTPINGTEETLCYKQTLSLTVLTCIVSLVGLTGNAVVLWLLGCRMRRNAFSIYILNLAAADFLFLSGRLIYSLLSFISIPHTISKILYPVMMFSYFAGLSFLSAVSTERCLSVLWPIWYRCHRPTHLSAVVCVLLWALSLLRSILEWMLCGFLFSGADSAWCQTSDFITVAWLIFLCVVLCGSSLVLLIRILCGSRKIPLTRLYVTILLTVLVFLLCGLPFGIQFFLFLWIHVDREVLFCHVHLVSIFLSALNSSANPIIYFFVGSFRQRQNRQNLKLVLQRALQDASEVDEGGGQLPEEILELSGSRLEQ
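Material: HEK293 cells stably expressing human MrgX1 receptor | Quantity: 15,000 cells per well | Times: Cells plated overnight, dye loaded 0.5 h 37 °C, 0.5 h room temperature | Measured by: Kinetic Fluo-4 NW fluorescence of intracellular calcium | Control set: Positive and negative controls per plate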
MrgX1 PAM: human MrgX1 positive allosteric modulation, primary screen. Q96LB2. MrgX1-HEK293, Fluo-4 calcium flux, FDSS; stronger effect = higher value. B-score at 10 µM. actives 0.63% (n = 310,000). AID 588675;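 active = plate-corrected calcium response at least 3 library SD above typical, normal starting fluorescence, not activating the receptor alone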;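 note: compound read alongside a low EC10 to EC30 dose of BAM8-22 agonist; peak minus trough fluorescence over baseline measured at the second addition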
RGS4 pot: RGS4 potentiation or activation; HEK293 M3R/inducible RGS4, carbachol calcium flux Fluo4; stronger effect = lower value; actives 0.92% (n = 310,000); AID 463111; B-score at 10 µM;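 active = B-score of the integrated calcium signal more than 4 SD below the library mean, with starting fluorescence not abnormally high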;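 note: negative B-score means reduced calcium response which marks RGS4 activation or potentiation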
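Reagent: ECmax carbachol challenge; Test system: M3R-expressing HEK293 line, RGS4 induced by doxycycline; Schedule: overnight RGS4 induction, 30 min dye load 37 °C, 20 min compound RT; Detection: calcium dye Fluo4 fluorescence; Read-out: Agonist-evoked peak-minus-minimum fluorescence over baseline, integrated ratio, B score.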
RGS4 inh: human RGS4 inhibition; P49798; HEK293 M3R/RGS4 inducible, Fluo-4 calcium flux; stronger effect = higher value; triggered by carbachol at its EC20; B-score at 10 µM; actives 0.45% (n = 310,000); AID 463165;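 active = B-score, a plate-corrected calcium signal, over three deviations above library mean, with baseline fluorescence within five deviations of library mean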;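 note: RGS4 expression induced by doxycycline in cells with stable M3 receptor; B-score is computed from the integrated fluorescence ratio over baseline after carbachol; higher B-score means a larger calcium signal and so more RGS4 inhibition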
Target sequence (P49798 whole entry, looked up): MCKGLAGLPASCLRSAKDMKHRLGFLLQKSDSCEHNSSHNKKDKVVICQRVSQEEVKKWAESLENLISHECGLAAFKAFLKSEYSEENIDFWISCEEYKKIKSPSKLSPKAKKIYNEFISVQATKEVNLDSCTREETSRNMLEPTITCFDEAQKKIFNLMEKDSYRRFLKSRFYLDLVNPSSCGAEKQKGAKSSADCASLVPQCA
MrgX1 antagonist: blocks BAM8-22 activation of human MrgX1 receptor | actives 1.3% (n = 310,000) | B-score at 10 µM | Q96LB2 | MRGX1-HEK293 calcium flux, Fluo-4, BAM8-22 antagonism; stronger effect = lower value | AID 588676;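 active = calcium-response B-score plate-corrected more than 3 library SD below zero, starting fluorescence within 5 deviations, no agonist response on first addition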;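 note: peak minus trough fluorescence over baseline after final BAM8-22 challenge near maximal dose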
Numbers stand for hits; n = inactive; x = not tested or not shown.

SMILES | MrgX1 ag | MrgX1 PAM | RGS4 pot | RGS4 inh | MrgX1 antagonist
COc1ccc(/C=N/NC(=O)COc2ccc3ccccc3c2)c(C(=O)O)c1OC | n | n | n | n | -5.4
CCNC(=O)CC1C(=O)N(c2ccccc2)C(=O)N1CCOC (configuration not stated) | n | n | n | n | n
COP(=O)(OC)c1nc(-c2ccc(C)cc2)oc1N1CCCCC1 | n | n | n | n | n
CC1CCN(CC(=O)Nc2cccc(C(=O)Nc3cccc(C(F)(F)F)c3)c2)CC1 | n | n | n | n | n
O=C(Nc1ccon1)c1cccc(S(=O)(=O)N2CCCCC2)c1 | n | n | n | n | n
CCOC(=O)C1CCCN(C(=O)c2cccc(S(=O)(=O)N(Cc3ccccc3)c3ccccc3OC)c2)C1 (configuration not stated) | n | n | n | n | n
O=C(N/N=C/c1cccc(Br)c1)C1CC(=O)N(c2ccccc2)C1 (configuration not stated) | n | n | n | n | n
O=C(Nc1cccc(S(=O)(=O)N2CCOCC2)c1)c1ccc2c(=O)n3c(nc2c1)CCCCC3 | n | n | -7.3 | n | n
Cn1c(C(=O)OC(C(=O)NCc2ccco2)c2ccncc2)cc2sccc21 (configuration not stated) | n | n | n | n | -4.7
COc1ccccc1N(CC(O)COc1c(C)cc(C)cc1C)S(=O)(=O)c1ccccc1 (configuration not stated) | n | 7.9 | n | n | n
O=C(Nc1cccnc1)c1ccc(NS(=O)(=O)c2cccc([N+](=O)[O-])c2)cc1 | n | 14 | n | n | n
Cc1cc([N+](=O)[O-])ccc1NC(=O)Nc1ccc(F)cc1F | n | n | n | n | n
CCCc1nnc(NC(=O)CCC(=O)NC2CCCc3ccccc32)s1 (configuration not stated) | n | n | n | n | n
CCN(CC)C(=O)Oc1ccc2oc(=O)cc(-c3cc4cccc(OC)c4o3)c2c1 | n | n | -7.21 | n | n
CC1=N/C(=C/c2ccc([N+](=O)[O-])cc2)C(=O)N1c1ccc(Cl)cc1Cl | n | 15.1 | n | n | n
Cc1ccc(NS(=O)(=O)N(C)C)cc1 | n | n | n | n | n
Cc1nnc(SCCOC(N)=O)n1C | x | x | n | n | x
COc1ccc(CCNCC(O)COc2ccc(OC)cc2C(C)(C)C)cc1 (configuration not stated) | n | n | n | n | n
COc1ccc(-c2noc(CCC(=O)N3CCN(Cc4ccccc4)CC3)n2)cc1 | n | n | n | n | -5.32
CSc1cccc(NC(=O)/C=C/c2ccco2)c1 | n | 6.5 | n | n | n
Cc1cccc(NC(=S)NC(=O)/C=C/c2ccco2)c1 | n | 9.1 | n | n | n
CCN(C(=O)c1ccco1)c1nnc(-c2cccnc2)s1 | n | n | n | n | n
C/C(=N\NC(=O)c1c[nH]c2ccccc12)c1ccccn1 | n | n | n | n | n
O=C(C1CCC(Cn2c(=S)[nH]c3ccccc3c2=O)CC1)N1CCN(c2ccccc2)CC1 (configuration not stated) | n | n | n | 5.4 | n
COCCCNC(=O)CN1C(=O)COc2ccc(S(=O)(=O)N3CCCCCC3)cc21 | n | n | n | n | n
SMILES | MrgX1 ag | MrgX1 PAM | RGS4 pot | RGS4 inh | MrgX1 antagonist
Cc1ccc(SCc2nc3ncccn3c2Br)cc1 | n | n | -7.57 | n | n
O=C(C1=C(O)C(=O)N(c2ncccn2)C1c1cccc(Cl)c1)c1ccco1 (configuration not stated) | n | n | n | n | n
CC(=O)c1cccc(CN(C)CC2CCCN(CCc3ccccc3C)C2)c1 (configuration not stated) | n | n | -7 | n | n
CCOC(=O)c1sc(N)nc1C(C)(C)C | n | n | n | n | n
CC1CCCN(c2nc(-c3cccnc3)nc3scc(-c4ccccc4)c23)C1 (configuration not stated) | n | n | -7.3 | n | n
Clc1cccc(Cl)c1/C=C/c1nc2ccccc2[nH]1 | n | 7.75 | n | n | n
CC(C)NC(=O)c1cnc(Sc2ncc(C(F)(F)F)cc2Cl)n1C | n | n | -7.6 | n | n
COc1cc2c(cc1OC)CN(C(=O)C1CCN(S(=O)(=O)c3ccccc3F)CC1)CC2 | n | n | n | n | n
Cc1cc(=O)oc2c(C(=O)/C=C/c3ccccc3)c(O)ccc12 | n | n | n | n | n
COc1ccc2ccccc2c1-c1sc(Nc2ccccc2)n[n+]1-c1ccc(F)cc1 | n | n | n | n | -5.87
CN(C)CCCN(C(=O)CCS(=O)(=O)c1ccccc1)c1nc2cc3c(cc2s1)OCO3 | n | n | -8.2 | n | n
O=C(O)c1ccc(Cl)c(S(=O)(=O)N2CCCC2)c1 | n | n | n | n | n
COc1ccc(-c2noc(CCC(=O)N3CCC(C)CC3)n2)cc1 | n | n | n | n | n
Cc1cc(C(=O)Nc2c(F)cc(F)cc2Br)n(-c2ccccc2)n1 | n | n | n | n | n
CCSC1(SCC)N=C(N)C2(C#N)C(c3ccc(F)cc3)C12C#N (configuration not stated) | 29 | n | n | n | n
COC(=O)c1cc(-c2ccc(Br)cc2)on1 | n | n | n | n | n
CSc1cc(-c2ccccc2)n(C)c(=O)c1C#N | n | n | n | n | n
CC(C)CC(=O)NC1(C(F)(F)F)C(=O)N(CC(C)C)C2=C1C(=O)CC(C)(C)C2 (configuration not stated) | n | n | n | n | n
COc1ccc(C(=O)NNC(=O)CSc2nc3c([nH]2)c(=O)n(C)c(=O)n3C)cc1 | n | n | n | n | -4.64
Cc1ccc(S(=O)(=O)CCC(=O)c2cccc([N+](=O)[O-])c2)cc1 | 33 | n | n | n | n
Cc1nn(C(C)C(=O)NCCCc2ccccc2)c(=O)c2nn(-c3ccccc3)c(C)c12 (configuration not stated) | n | n | n | n | n
NC(=S)Cc1ccc(Cl)cc1Cl | n | n | n | n | n
CC(=O)Nc1ccc(Nc2cc(C)nc3c(-c4ccc(Cl)cc4)cnn23)cc1 | n | n | n | n | n
Cc1cc(N/N=C2\CC(C)CC(C)(C)C2)nc2ccccc12 (configuration not stated) | n | n | n | n | n
CCOC(=O)C1CCN(C(=O)COC(=O)CSc2ccc(C(N)=O)cc2[N+](=O)[O-])CC1 | n | n | n | n | n
CC(=O)C1=C(C)Nc2ncnn2C1c1ccccc1F (configuration not stated) | n | n | n | n | n
COc1cccc(OC)c1C(=O)Nc1cccc(-n2cnnn2)c1 | n | n | n | n | n
c1ccc(Cn2nnc3ccccc32)cc1 | n | n | n | n | n
